Results taken from publication PMC4682886 (ChemMedChem, 2015).
≈ marks a conversion by molar mass, not a printed value. Where two headings read alike, the source gives them in different places.

Tests used:
[1] = system: C. albicans susceptible strain HLY4123; assay: Dose-response curves of test compounds against C. albicans with fluconazole; type: cell-based; conditions: strain HLY4123, in the presence of fluconazole (0.25 μg/mL); mean ± SD of three independent experiments
[2] = system: resistant clinical isolates of C. albicans; type: cell-based; conditions: for Growth (OD600) +Cpd 31 +Fluc: compound 31 3 μM + fluconazole 64 μg/mL; for Growth (OD600) +Cpd 31 +Fluc / Growth (OD600) +Fluc: 16 h in SC at 30°C; for Growth (OD600) +Fluc: fluconazole 64 μg/mL alone
[3] = system: C. albicans strain HLY4123 and fluconazole-resistant clinical isolates 26 and 45; assay: microbe, parasite or virus in culture; type: cell-based; conditions: for MICcpd (MIC90): compound 31 alone; for FICI: compound 31 and fluconazole; for MICcpd(+Flc) (MIC90): compound 31 in combination with fluconazole; for MIC90: Candida albicans
[4] = system: NIH 3T3 cells; assay: Cytotoxicity against NIH 3T3 cells; type: cell-based; conditions: concentrations up to 1.5 mM, listed as Synazo-1
Procedure, shortened: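 Test compound applied to NIH 3T3 cells at concentrations up to 1.5 mM. Values are arithmetic means ± SD of three independent experiments.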

[5] = in the presence of fluconazole; lowest value; ref [45]; cited from earlier work
[6] = system: resistant clinical isolates of C. albicans; set-up: unit not given beside the values; conditions: ref [69], cited from earlier work
[7] = target: C. albicans sterol α-demethylase (a.k.a. Erg11 or CYP51); conditions: ref [71],[72]; cited from earlier work

SMILES: Cc1c(Cl)ccc2c1NC(=O)[C@@]21[C@H]2C(=O)N(c3ccccc3)C(=O)[C@H]2[C@H]2CN(C(=O)OCc3ccccc3)CCN21 (racemic) [Compound 31, (±)-benzyl (3R,3a′R,3b′S,9a′S)-6-chloro-7-methyl-1′,2,3′-trioxo-2′-phenyl-2′,3′,3a′,3b′,4′,6′,7′,9a′-octahydrospiro[indoline-3,9′-pyrrolo[3′,4′:3,4]pyrrolo[1,2-a]pyrazine]-5′(1′H)-carboxylate]
- EC50 [1]: 0.0003 ± 1e-05 µM
- EC50 ([2]; enhancing the effect of fluconazole against some resistant strains, lowest value): ≥ 0.002 µM
- Growth (OD600) +Cpd 31 +Fluc ([2]; isolate 17): 0.76 OD600
- Growth (OD600) +Cpd 31 +Fluc ([2]; isolate 23): 0.60 OD600
- Growth (OD600) +Cpd 31 +Fluc ([2]; isolate 26): 0.83 OD600
- Growth (OD600) +Cpd 31 +Fluc ([2]; isolate 33): 0.88 OD600
- Growth (OD600) +Cpd 31 +Fluc ([2]; isolate 36): 1.07 OD600
- Growth (OD600) +Cpd 31 +Fluc ([2]; isolate 45): 1.03 OD600
- EC50 ([2]; read-out: Potency +Cpd 31 EC50, isolate 45, fluconazole 64 μg/mL, mean ± SD of three experiments): 0.016 ± 2e-06 µM
- MICcpd (MIC90) ([3]; isolate 26): >30 µM
- FICI ([3]; isolate 26): 0.14
- MICcpd(+Flc) (MIC90) ([3]; isolate 26): 0.3 µM
- MICcpd (MIC90) ([3]; isolate 45): >30 µM
- FICI ([3]; isolate 45): 0.13
- MICcpd(+Flc) (MIC90) ([3]; isolate 45): 0.03 µM
- MICcpd (MIC90) ([3]; strain HLY4123): >300 µM
- FICI ([3]; strain HLY4123): 0.25
- MICcpd(+Flc) (MIC90) ([3]; strain HLY4123): 0.03 µM
- FIC index ([3]; with fluconazole, in all of the strains tested (susceptible and resistant)): below 0.5
- toxicity of compound alone against the strains ([3]; without fluconazole, at the solubility limit): did not have measurable toxicity
- cytotoxicity [4]: low toxicity

SMILES: CN[C@H]1CC[C@@H](c2ccc(Cl)c(Cl)c2)c2ccccc21 [sertraline]
- MIC [5]: ≥ 0.5 mg/L

SMILES: OC(Cn1cncn1)(Cn1cncn1)c1ccc(F)cc1F [Fluconazole, fluconazole, reference compound]
- Growth (OD600) +Fluc ([2]; isolate 17): 3.96 OD600
- Growth (OD600) +Fluc ([2]; isolate 23): 6.77 OD600
- Growth (OD600) +Fluc ([2]; isolate 26): 6.44 OD600
- Growth (OD600) +Fluc ([2]; isolate 33): 7.38 OD600
- Growth (OD600) +Fluc ([2]; isolate 36): 5.08 OD600
- Growth (OD600) +Fluc ([2]; isolate 45): 9.17 OD600
- MIC90 ([3]; read-out: MIC90 for fluconazole, susceptible strain, synazo-1 present at 300 nM): 0.125 µM (≈ 0.0383 µg/mL)
- MIC90 ([3]; read-out: MICFlc (MIC90), isolate 26, fluconazole alone): 836 µM (≈ 256 µg/mL)
- MIC90 ([3]; read-out: MICFlc (MIC90), isolate 45, fluconazole alone): 836 µM (≈ 256 µg/mL)
- MIC90 ([3]; read-out: MICFlc (MIC90), strain HLY4123, fluconazole alone): 0.5 µM (≈ 0.153 µg/mL)
- MICFlc ([6]; isolate 17): 32
- MICFlc ([6]; isolate 23): 32
- MICFlc ([6]; isolate 26): 32
- MICFlc ([6]; isolate 33): 64
- MICFlc ([6]; isolate 36): 64
- MICFlc ([6]; isolate 45): 128
- Ki [7]: 0.03 µM
